Legend:
[1] = molecular target: Sodium-dependent dopamine transporter (Rattus norvegicus, UniProt P23977); test: Inhibition of [3H]WIN-35428 binding to Dopamine transporter in rat striatal synaptic membranes; type: cell membranes, Membrane
[2] = molecular target: Sodium-dependent dopamine transporter (Rattus norvegicus) (UniProt P23977); test: Ratio of binding affinity of E isomer to that of Z isomer towards the dopamine transporter expressed as IC50(E)/IC50(Z)
Procedure, shortened: (§1)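 Ratio of IC50 values for the E and Z isomers bearing the same para substituent on the 3β-phenyl ring. Both IC50s come from rat striatal membrane competition binding against 3 nM [3H]WIN 35,428, with 13 concentrations from 10^-12 to 10^-4 M and (−)-cocaine defining nonspecific binding.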

[3] = molecular target: Sodium-dependent dopamine transporter (Rattus norvegicus) (UniProt P23977); test: Ratio of binding affinity of E isomer to that ofZ isomer towards the dopamine transporter expressed as IC50(E)/IC50(Z); procedure, shortened: as §1

Chain of Sodium-dependent dopamine transporter (Rattus norvegicus) (P23977 whole entry): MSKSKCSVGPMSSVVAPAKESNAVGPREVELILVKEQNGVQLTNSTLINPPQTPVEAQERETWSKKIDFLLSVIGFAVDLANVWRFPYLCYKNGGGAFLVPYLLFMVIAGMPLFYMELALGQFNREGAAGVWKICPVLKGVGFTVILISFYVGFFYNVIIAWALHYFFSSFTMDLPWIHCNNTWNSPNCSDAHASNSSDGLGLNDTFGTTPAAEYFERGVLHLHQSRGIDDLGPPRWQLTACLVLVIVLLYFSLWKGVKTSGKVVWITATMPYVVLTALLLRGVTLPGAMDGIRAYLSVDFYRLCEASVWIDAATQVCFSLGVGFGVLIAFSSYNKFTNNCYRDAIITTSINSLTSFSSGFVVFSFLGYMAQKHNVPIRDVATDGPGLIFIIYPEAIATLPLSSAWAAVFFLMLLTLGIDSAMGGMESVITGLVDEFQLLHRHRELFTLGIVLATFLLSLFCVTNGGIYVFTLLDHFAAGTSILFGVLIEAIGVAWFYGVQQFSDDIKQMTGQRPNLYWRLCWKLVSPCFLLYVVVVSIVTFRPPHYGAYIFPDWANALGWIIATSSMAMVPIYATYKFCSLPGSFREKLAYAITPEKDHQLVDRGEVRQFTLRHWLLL
Chain of Sodium-dependent dopamine transporter (P23977 whole entry): as above

Row | SMILES | IC50 [1] | Ratio [2] | Ratio [3]
1 | Cc1ccc(C2CC3CCC(C2C(=O)OC/C=C/I)N3C)cc1 (stereo not drawn) | 0.19 µM |  | 
2 | CN1C2CCC1C(C(=O)OC/C=C\I)C(c1ccccc1)C2 (stereo not drawn) | 0.308 µM | 2.84 | 
3 | CN1C2CCC1C(C(=O)OC/C=C\I)C(c1ccc(Cl)cc1)C2 (stereo not drawn) | 0.0249 µM |  | 1.87
4 | COC(=O)C1C(c2ccc(Cl)cc2)CC2CCC1N2C/C=C/I (stereo not drawn) | 0.0061 µM |  | 
5 | Cc1ccc(C2CC3CCC(C2C(=O)OC/C=C\I)N3C)cc1 (stereo not drawn) | 0.0392 µM |  | 4.84
6 | CN1C2CCC1C(C(=O)OC/C=C/I)C(c1ccc(F)cc1)C2 (stereo not drawn) | 0.567 µM |  | 
7 | CN1C2CCC1C(C(=O)OC/C=C\I)C(c1ccc(F)cc1)C2 (stereo not drawn) | 0.356 µM |  | 1.59
8 | CN1C2CCC1C(C(=O)OC/C=C/I)C(c1ccccc1)C2 (stereo not drawn) | 0.876 µM |  | 
9 | CN1C2CCC1C(C(=O)OC/C=C/I)C(c1ccc(Cl)cc1)C2 (stereo not drawn) | 0.0466 µM |  | 

From ChEMBL document CHEMBL1133862, “Synthesis and binding affinities of 2 beta-(3-iodoallyloxycarbonyl)-3 beta-(4-substituted-aryl)tropane analogues as ligands for the dopamine transporter studies” (Bioorg Med Chem Lett, 2001)
